CHT inh: inhibits the human high affinity choline transporter; B-score at 10 µM; AID 488975; Q9GZV3; CHT-expressing cells, membrane potential dye, choline response; hits give low values; hit rate 0.86% among 310,000;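 active = B-score over 3 SD under the library average, and starting fluorescence ratio not unusually high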;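 note: choline stimulus applied at its EC90 after an EC20 pre-addition; B-score computed on integrated fluorescence ratio after choline addition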
KCC2 mod: KCC2 (human) Cl- transport modulation. Q9H2X9. KCC2 cells, thallium flux FluoZin-2 fluorescence. B-score of Tl+ flux slope (higher = more flux/activation; lower = inhibition) at 10 µM. hit rate 2.2% among 190,000;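 active = thallium flux slope and its plate-corrected score both differing from the plate sample mean at a set confidence after two filtering rounds, in either direction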;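 note: slope of fluorescence scaled to starting intensity during 10 to 20 s after thallium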
Rad51 HR inh: Rad51 (human) homologous recombination inhibition; Q06609; hRad51 DNA strand exchange, fluorescence dequenching; inhibition, % at 10 µM; hit rate 0.085% among 200,000; AID 1385;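 active = inhibition above 40% at the single screening dose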;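 note: 0% = DMSO control wells and 100% = blanks with heterologous ssDNA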
Target sequence (Q06609 whole entry, looked up): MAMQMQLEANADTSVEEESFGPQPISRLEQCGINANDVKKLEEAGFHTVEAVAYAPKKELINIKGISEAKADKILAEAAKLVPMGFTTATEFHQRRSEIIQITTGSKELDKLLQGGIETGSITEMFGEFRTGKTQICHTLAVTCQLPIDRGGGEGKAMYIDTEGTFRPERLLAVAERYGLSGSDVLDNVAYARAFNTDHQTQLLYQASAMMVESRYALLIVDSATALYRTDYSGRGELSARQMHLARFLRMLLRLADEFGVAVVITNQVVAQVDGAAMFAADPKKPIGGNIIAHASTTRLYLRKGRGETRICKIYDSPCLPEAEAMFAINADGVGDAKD
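Material: hRad51 filaments on single-stranded DNA; Reagent: Donor/quencher-labelled 47-bp dsDNA substrate; Compound: 10 µM final, single point; Schedule: 37 °C 15-min filament assembly, 30-min compound preincubation, 15-min exchange; Technique: FRET fluorescence, excitation 485 nm, emission 520 nm; Benchmarks: control wells and blank wells on each plate.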
CHT allo act: human CHT allosteric activation; Q9GZV3; CHT-expressing cells, membrane potential dye, choline EC20; hits give high values; LV-AA mutant CHT in HEK293 cells; B-score at 10 µM; hit rate 0.49% among 310,000; AID 488977;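 active = initial fluorescence not abnormally high and integrated response B-score, plate-corrected, over 3 SD above library mean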
CHT inh conf: confirmation of human choline transporter CHT inhibitors | hit rate 70% among 2,400 | CHT-expressing cells, choline membrane potential dye; LV-to-AA substituted CHT, HEK293 cells | shares compounds with CHT inh | CHT activity remaining % of control (hits give low values), % at 10 µM;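 active = choline transporter activity left, mean of duplicates at 10 µM, below buffer-only control mean minus 3 SD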;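 note: depolarization triggered by choline at its EC90 following an EC20 pre-addition; 0% = hemicholinium-3 full block and 100% = buffer-only control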
HEK293 MPD ctr: CHT inhibitor counter-screen hit in parental HEK293 cells; shares compounds with CHT inh; membrane potential dye, choline response; active = decrease or increase beyond buffer ±3SD; membrane potential ratio readout (active if shifted either direction beyond buffer ±3SD; no single direction) at 10 µM; hit rate 4% among 2,400;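 note: parental cells lack the transporter so any hit is non-specific; ratio is peak minus trough fluorescence over baseline after EC90 choline challenge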
* = called active by the depositor; i = inactive; x = no result shown. Only some compounds are listed: those with a hit (about 2.6% of all), similar ones and a draw of the others.

SMILES	CHT inh	KCC2 mod	Rad51 HR inh	CHT allo act	CHT inh conf	HEK293 MPD ctr
CN(c1cccc(NC(=O)Nc2cccc(Cl)c2)c1)S(C)(=O)=O	-6.7*	-0.6	-1	i	51%*	i
Cc1ccc(Nc2cc(C)nc3ncnn23)c(Cl)c1	-5.6*	-0.33	6	i	i	i
CCOC(=O)NC(NC(=S)Nc1ccc(OC)cc1)C(Cl)(Cl)Cl (stereo unspecified)	i	0.7	x	i	x	x
S=C(NCCCN1CCOCC1)Nc1cccc(-c2nnc3n2CCCCC3)c1	-5.2*	0.85	26	i	61%*	i
CN1CCN(S(=O)(=O)c2cccc(C(=O)Nc3ccc(Br)cc3Br)c2)CC1	-10*	x	x	i	8.7%*	i
CCn1c(SCC(=O)N=Nc2c(O)[nH]c3ccccc23)nc2ccccc21	-7*	-2.1	8	i	54%*	i
Cn1c(C(=O)NC2CCCC2)cc2c(=O)n(C)c3ccccc3c21	i	-1	-8	i	x	x
O=C(c1ccccc1)C(C(=O)N1CCc2ccccc2C1)n1ccccc1=O (stereo unspecified)	i	-0.56	3	i	x	x
CCOC(=O)C1(CCCc2ccccc2)CCN(C(=O)CCCn2cncn2)CC1	-5*	-0.18	2	i	i	i
Cc1ccc(-c2nc(CN(C)Cc3ccc4nccnc4c3)c(C)o2)s1	-5.2*	0.63	x	i	i	i
O=C(O)C1=CC[C@@H](c2ccc(Cl)cc2)N(S(=O)(=O)c2ccc(Cl)cc2)[C@H]1c1ccc(F)cc1	-6.3*	x	x	i	58%*	i
Cc1ccsc1/C=N/n1c(-c2cc(-c3ccccc3)n[nH]2)n[nH]c1=S	i	-0.12	3	i	x	x
CCCN(CCC)CCCNC(=S)Nc1ccc2nc(N3CCN(CC)CC3)cc(C)c2c1	-6.7*	1.1	-3	i	49%*	2.2*
Cc1cccc(CSc2ncnc3c2cnn3Cc2ccccc2)c1	i	-0.24	4	i	x	x
CCOc1ccc(S(=O)(=O)N2CCCCC2)cc1NC(=O)C1=COCCO1	i	x	x	i	x	x
CC(C)c1cc(C(=O)NNC(=S)NC2CCCCC2)cs1	-5.6*	x	x	i	66%*	i
CS(=O)(=O)N1CCc2cc(-c3csc(NC(=O)Cc4ccccc4)n3)ccc21	i	-1.1	1	i	x	x
CC(C)(CO)NC(=O)C(Cc1ccccc1)N1C(=O)c2ccccc2C1=O (stereo unspecified)	i	x	x	i	x	x
CC(C)(C)S(=O)(=O)/C(C#N)=N/Nc1ccc(Cl)cc1	-5.5*	-3.8	0	i	47%*	i
O=C(CCc1ccccc1)Nc1ccc(Cl)cn1	i	-0.9	1	i	x	x
O=C(O)CC1S/C(=N\N=C2\C(=O)Nc3ccccc32)N(c2ccc(O)cc2)C1=O (stereo unspecified)	i	x	x	i	x	x
CN1CCN(C(=O)C2CCC(=O)N(CCc3cccc(F)c3)C2)CC1 (stereo unspecified)	i	x	x	i	x	x
CCCC[n+]1c(C)sc2cc(OC)ccc21	i	0.3	-9	i	x	x
O=S(=O)(Nc1nc2ccccc2nc1Cl)c1cccc(C(F)(F)F)c1	-5.2*	x	x	i	i	i
COCCn1c(-c2cccs2)csc1=Nc1cccnc1	i	-0.083	10	i	x	x
SMILES	CHT inh	KCC2 mod	Rad51 HR inh	CHT allo act	CHT inh conf	HEK293 MPD ctr
CCc1cc2c(=O)n(CC)c(SC(C)C(=O)Nc3c(C)n(C)n(-c4ccccc4)c3=O)nc2s1 (stereo unspecified)	-5.6*	x	11	i	i	i
CC(C)(C)NC(=O)COC(=O)c1ccc(Cl)nc1	i	0.63	1	i	x	x
Cc1nc(SCC2(C)CC2(Cl)Cl)n[nH]1 (stereo unspecified)	i	1.5	-61	i	x	x
CCOC(=O)c1cc2c(nc1NC(=S)Nc1ccccc1)CC(C)(C)OC2	i	-3	4	i	x	x
COc1ccc(NS(=O)(=O)c2cc3c4c(c2)CCN4C(=O)CC3)cc1OC	i	x	x	i	x	x
Cc1cc(C(=O)N/N=C/c2ccc3c(c2)OCO3)c(C)o1	-7.1*	0.52	5	i	i	i
CCOC(=O)CSc1nnc2n1C(C)(C)Cc1ccccc1-2	i	0.055	-6	i	x	x
O=C(NNC(=O)c1cccc(S(=O)(=O)N2CCN(c3ccccc3)CC2)c1)c1ccc(Cl)cc1	-5.4*	-0.058	-1	i	i	i
CC1CCN(S(=O)(=O)c2ccc(C(=O)OC(C)C(=O)N(C)C3CCCCC3)cc2)CC1 (stereo unspecified)	i	x	x	i	x	x
O=C(Nc1cccc(-c2nc3ccccc3o2)c1)c1cccnc1	i	-0.45	3	i	x	x
CC1C(=O)N(c2ccc(S(=O)(=O)N(C)C)cc2)C1(/C=C/c1ccccc1)C(=O)NC1CCCC1 (stereo unspecified)	-6.8*	0.26	11	i	i	i
CCCCn1c(NCc2ccc3c(c2)OCO3)nc2ccccc21	-7.3*	-1.8	2	i	52%*	3*
Cc1ccc(C)c(OCC(=O)Nc2ccncc2)c1	i	x	x	i	x	x
CN1CCN(c2ccc(Cl)cc2NC(=O)c2ccc(=O)n(C)n2)CC1	-5.6*	0.85	-4	i	56%*	5.3*
Cc1ccc(OCCCN2CCOCC2)c([N+](=O)[O-])c1	-6.1*	-0.87	-6	i	i	i
S=c1nc(-c2ccco2)[nH][nH]1	-5.4*	0.51	5	i	48%*	i
CCN(CC)CCNC(=O)c1cn(CC)c2ccc(S(=O)(=O)N3CCc4ccccc4C3)cc2c1=O	-8.1*	x	x	i	28%*	i
COc1ccc(NC(=O)CSc2ccc3ccccc3c2)cc1S(=O)(=O)N1CCCCC1	i	0.73	6	i	x	x
Cc1cc(C(=O)CSc2n[nH]c(N)n2)c(C)n1-c1ccc(F)cc1	-8.2*	-0.16	-1	i	71%*	i
COc1ccccc1CC(=O)N1CCN(c2cccc(C(F)(F)F)c2)CC1	-6.3*	-1.5	6	i	i	i
